Experimental data as given in ChEMBL document CHEMBL1149396, “In silico design and synthesis of piperazine-1-pyrrolidine-2,5-dione scaffold-based novel malic enzyme inhibitors” (Bioorg Med Chem Lett, 2006).

The molecules below were run against T1, NADP-dependent malic enzyme (Homo sapiens, UniProt P48163) (assay: Inhibitory activity against cytosolic malic enzyme).
T1 sequence (P48163 whole entry): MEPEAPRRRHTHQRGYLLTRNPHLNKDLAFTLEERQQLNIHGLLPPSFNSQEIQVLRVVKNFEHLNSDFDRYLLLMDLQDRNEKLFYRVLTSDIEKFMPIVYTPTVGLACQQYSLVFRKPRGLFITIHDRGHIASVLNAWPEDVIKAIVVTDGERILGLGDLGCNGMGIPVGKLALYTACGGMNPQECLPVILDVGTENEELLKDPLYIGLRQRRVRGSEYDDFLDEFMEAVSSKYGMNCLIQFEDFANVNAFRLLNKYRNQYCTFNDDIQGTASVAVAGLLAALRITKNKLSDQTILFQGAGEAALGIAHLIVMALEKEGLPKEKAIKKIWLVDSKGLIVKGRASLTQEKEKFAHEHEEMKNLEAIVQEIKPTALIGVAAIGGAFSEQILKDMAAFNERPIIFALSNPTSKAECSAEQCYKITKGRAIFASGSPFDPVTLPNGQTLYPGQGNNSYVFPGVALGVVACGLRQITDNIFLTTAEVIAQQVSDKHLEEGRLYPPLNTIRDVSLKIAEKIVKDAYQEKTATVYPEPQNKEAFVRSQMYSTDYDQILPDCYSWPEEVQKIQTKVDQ
In short: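 Coupled endpoint assay. Enzyme pre-incubated with compound 45 min at room temperature in 85 mM Tris pH 7.5 containing 2 mM malic acid and 5 mM MnCl2. Reaction started with 124 µM NADP, run 30 min at room temperature, stopped with 0.5 M EDTA. NADPH formed read via MTS/PMS reduction to formazan, absorbance at 492 nm.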

SMILES | IC50 [µM]
COc1ccc(N2CCN(C3CC(=O)N(c4ccccc4)C3=O)CC2)cc1 (stereo not given) | > 20
O=C1CC(N2CCN(c3ccc(O)cc3)CC2)C(=O)N1c1ccccc1 (stereo not given) | 0.15
COc1ccc(N2CCN(C3CC(=O)N(c4cccc(Cl)c4Cl)C3=O)CC2)cc1 (stereo not given) | > 20
O=C1CC(N2CCN(c3cccc(C(F)(F)F)c3)CC2)C(=O)N1c1ccccc1 (stereo not given) | 3.15
Cc1ccc(N2C(=O)CC(N3CCN(c4ccc(O)cc4)CC3)C2=O)cc1Cl (stereo not given) | 0.56
O=C1CC(N2CCN(c3ccc(F)cc3)CC2)C(=O)N1c1ccccc1 (stereo not given) | 10
O=C1CC(N2CCN(c3ccccc3O)CC2)C(=O)N1Cc1ccccc1 (stereo not given) | > 20
O=C1CC(N2CCN(c3ccc(O)cc3)CC2)C(=O)N1Cc1ccccc1 (stereo not given) | 0.45
O=C1CC(N2CCN(c3cccc(O)c3)CC2)C(=O)N1Cc1ccccc1 (stereo not given) | 10
COc1ccc(N2CCN(C3CC(=O)N(Cc4ccccc4)C3=O)CC2)cc1 (stereo not given) | > 20
